Data: ChEMBL document CHEMBL3593164, “Rational Design and Synthesis of Thioridazine Analogues as Enhancers of the Antituberculosis Therapy” (J Med Chem, 2015)

Key:
[1] = tested on: Mycobacterium tuberculosis; assay: Inhibition of multidrug resistance efflux pump in Mycobacterium tuberculosis H37Rv assessed as reduction in ofloxacin MIC at 7.5 ug/ml after 7 days by two-dimensional broth microdilution checkerboard assay
Outline: (§1)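 M. tuberculosis H37Rv two-dimensional broth microdilution checkerboard. MICs of INH, RIF, AMK, OFX or EtBr were determined without and with graded sub-inhibitory compound concentrations, starting at ½ MIC. Where MIC was undeterminable, the highest concentration still permitting growth was taken as ½ MIC. FIC = MIC of antibacterial in combination / MIC alone. FIC ≤0.25 was scored as synergism and ≥2 as antagonism.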

[2] = tested on: Mycobacterium tuberculosis; assay: Inhibition of multidrug resistance efflux pump in Mycobacterium tuberculosis H37Rv assessed as ethidium bromide MIC at 3.75 ug/ml after 7 days by two-dimensional broth microdilution checkerboard assay; settings: 168 h
Outline: (§2)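 M. tuberculosis H37Rv ATCC27294. MICs of INH, RIF, AMK, OFX and EtBr were determined alone and with sub-inhibitory concentrations of test compound by two-dimensional broth microdilution checkerboard. Where a compound's MIC was not determinable, the highest concentration still allowing growth was taken as ½ MIC. FIC = MIC in combination / MIC alone. FIC ≤0.25 was scored as synergism and ≥2 as antagonism.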

[3] = tested on: Mycobacterium tuberculosis; assay: Inhibition of multidrug resistance efflux pump in Mycobacterium tuberculosis H37Rv assessed as ofloxacin MIC at 0.23 ug/ml after 7 days by two-dimensional broth microdilution checkerboard assay; settings: 168 h; outline: as §2
[4] = tested on: Mycobacterium tuberculosis; assay: Inhibition of multidrug resistance efflux pump in Mycobacterium tuberculosis H37Rv assessed as isoniazid MIC at 7.5 ug/ml after 7 days by two-dimensional broth microdilution checkerboard assay; settings: 168 h; outline: as §1
[5] = tested on: Mycobacterium tuberculosis; assay: Inhibition of multidrug resistance efflux pump in Mycobacterium tuberculosis H37Rv assessed as amikacin MIC at 0.23 ug/ml after 7 days by two-dimensional broth microdilution checkerboard assay; settings: 168 h; outline: as §2
[6] = tested on: Mycobacterium tuberculosis; assay: Inhibition of multidrug resistance efflux pump in Mycobacterium tuberculosis H37Rv assessed as amikacin MIC at 0.47 ug/ml after 7 days by two-dimensional broth microdilution checkerboard assay; settings: 168 h; outline: as §2
[7] = tested on: Mycobacterium tuberculosis; assay: Inhibition of multidrug resistance efflux pump in Mycobacterium tuberculosis H37Rv assessed as reduction in ethidium bromide MIC at 3.75 ug/ml after 7 days by two-dimensional broth microdilution checkerboard assay; outline: as §1
[8] = tested on: Mycobacterium tuberculosis; assay: Inhibition of multidrug resistance efflux pump in Mycobacterium tuberculosis H37Rv assessed as ethidium bromide MIC at 0.47 ug/ml after 7 days by two-dimensional broth microdilution checkerboard assay; settings: 168 h; outline: as §2
[9] = tested on: Mycobacterium tuberculosis; assay: Inhibition of multidrug resistance efflux pump in Mycobacterium tuberculosis H37Rv assessed as ofloxacin MIC at 1.88 ug/ml after 7 days by two-dimensional broth microdilution checkerboard assay; settings: 168 h; outline: as §2
[10] = tested on: Mycobacterium tuberculosis; assay: Inhibition of multidrug resistance efflux pump in Mycobacterium tuberculosis H37Rv assessed as reduction in amikacin MIC at 7.5 ug/ml after 7 days by two-dimensional broth microdilution checkerboard assay; outline: as §1
[11] = tested on: Mycobacterium tuberculosis; assay: Inhibition of multidrug resistance efflux pump in Mycobacterium tuberculosis H37Rv assessed as rifampin MIC at 0.12 ug/ml after 7 days by two-dimensional broth microdilution checkerboard assay; settings: 168 h; outline: as §2
[12] = tested on: Mycobacterium tuberculosis; assay: Inhibition of multidrug resistance efflux pump in Mycobacterium tuberculosis H37Rv assessed as amikacin MIC at 7.5 ug/ml after 7 days by two-dimensional broth microdilution checkerboard assay; settings: 168 h; outline: as §1
[13] = tested on: Mycobacterium tuberculosis; assay: Inhibition of multidrug resistance efflux pump in Mycobacterium tuberculosis H37Rv assessed as ethidium bromide MIC at 0.12 ug/ml after 7 days by two-dimensional broth microdilution checkerboard assay; settings: 168 h; outline: as §2
[14] = tested on: Mycobacterium tuberculosis; assay: Inhibition of multidrug resistance efflux pump in Mycobacterium tuberculosis H37Rv assessed as rifampin MIC at 0.94 ug/ml after 7 days by two-dimensional broth microdilution checkerboard assay; settings: 168 h; outline: as §2
[15] = tested on: Mycobacterium tuberculosis; assay: Inhibition of multidrug resistance efflux pump in Mycobacterium tuberculosis H37Rv assessed as ofloxacin MIC at 0.47 ug/ml after 7 days by two-dimensional broth microdilution checkerboard assay; settings: 168 h; outline: as §2
[16] = tested on: Mycobacterium tuberculosis; assay: Inhibition of multidrug resistance efflux pump in Mycobacterium tuberculosis H37Rv assessed as rifampin MIC at 0.47 ug/ml after 7 days by two-dimensional broth microdilution checkerboard assay; settings: 168 h; outline: as §2
[17] = tested on: Mycobacterium tuberculosis; assay: Inhibition of multidrug resistance efflux pump in Mycobacterium tuberculosis H37Rv assessed as reduction in rifampin MIC at 7.5 ug/ml after 7 days by two-dimensional broth microdilution checkerboard assay; outline: as §1
[18] = tested on: Mycobacterium tuberculosis; assay: Inhibition of multidrug resistance efflux pump in Mycobacterium tuberculosis H37Rv assessed as amikacin MIC at 0.94 ug/ml after 7 days by two-dimensional broth microdilution checkerboard assay; settings: 168 h; outline: as §2
[19] = tested on: Mycobacterium tuberculosis; assay: Inhibition of multidrug resistance efflux pump in Mycobacterium tuberculosis H37Rv assessed as ethidium bromide MIC at 0.94 ug/ml after 7 days by two-dimensional broth microdilution checkerboard assay; settings: 168 h; outline: as §2
[20] = tested on: Mycobacterium tuberculosis; assay: Inhibition of multidrug resistance efflux pump in Mycobacterium tuberculosis H37Rv assessed as ofloxacin MIC at 0.94 ug/ml after 7 days by two-dimensional broth microdilution checkerboard assay; settings: 168 h; outline: as §2
[21] = tested on: Mycobacterium tuberculosis; assay: Inhibition of multidrug resistance efflux pump in Mycobacterium tuberculosis H37Rv assessed as ethidium bromide MIC at 1.88 ug/ml after 7 days by two-dimensional broth microdilution checkerboard assay; settings: 168 h; outline: as §2
[22] = tested on: Mycobacterium tuberculosis; assay: Inhibition of multidrug resistance efflux pump in Mycobacterium tuberculosis H37Rv assessed as ethidium bromide MIC at 7.5 ug/ml after 7 days by two-dimensional broth microdilution checkerboard assay; settings: 168 h; outline: as §1
[23] = tested on: Mycobacterium tuberculosis; assay: Inhibition of multidrug resistance efflux pump in Mycobacterium tuberculosis H37Rv assessed as ofloxacin MIC at 7.5 ug/ml after 7 days by two-dimensional broth microdilution checkerboard assay; settings: 168 h; outline: as §1
[24] = tested on: Mycobacterium tuberculosis; assay: Inhibition of multidrug resistance efflux pump in Mycobacterium tuberculosis H37Rv assessed as reduction in rifampin MIC at 4 ug/ml after 7 days by two-dimensional broth microdilution checkerboard assay; outline: as §1
[25] = tested on: Mycobacterium tuberculosis; assay: Inhibition of multidrug resistance efflux pump in Mycobacterium tuberculosis H37Rv assessed as rifampin MIC at 2 ug/ml after 7 days by two-dimensional broth microdilution checkerboard assay; settings: 168 h
[26] = tested on: Mycobacterium tuberculosis; assay: Inhibition of multidrug resistance efflux pump in Mycobacterium tuberculosis H37Rv assessed as reduction in isoniazid MIC at 64 ug/ml after 7 days by two-dimensional broth microdilution checkerboard assay; outline: as §1
[27] = tested on: Mycobacterium tuberculosis; assay: Inhibition of multidrug resistance efflux pump in Mycobacterium tuberculosis H37Rv assessed as ofloxacin MIC at 1 ug/ml after 7 days by two-dimensional broth microdilution checkerboard assay; settings: 168 h; outline: as §1
[28] = tested on: Mycobacterium tuberculosis; assay: Inhibition of multidrug resistance efflux pump in Mycobacterium tuberculosis H37Rv assessed as amikacin MIC at 1 ug/ml after 7 days by two-dimensional broth microdilution checkerboard assay; settings: 168 h; outline: as §1
[29] = tested on: Mycobacterium tuberculosis; assay: Inhibition of multidrug resistance efflux pump in Mycobacterium tuberculosis H37Rv assessed as reduction in amikacin MIC at 32 ug/ml after 7 days by two-dimensional broth microdilution checkerboard assay; outline: as §1
[30] = tested on: Mycobacterium tuberculosis; assay: Inhibition of multidrug resistance efflux pump in Mycobacterium tuberculosis H37Rv assessed as reduction in ethidium bromide MIC at 128 ug/ml after 7 days by two-dimensional broth microdilution checkerboard assay
[31] = tested on: Mycobacterium tuberculosis; assay: Inhibition of multidrug resistance efflux pump in Mycobacterium tuberculosis H37Rv assessed as reduction in ofloxacin MIC at 128 ug/ml after 7 days by two-dimensional broth microdilution checkerboard assay

With `CSc1ccc2c(c1)N(CCC1CCCCN1C)c1ccccc1S2` (stereo unspecified) [THIORIDAZINE] the “fold change (FC)” value [1] was greater than 128, the MIC [2] was 3.12 µg/mL and the MIC [3] was 1 µg/mL. It also gave an MIC [4] of less than 0.00078 µg/mL, an MIC [5] of 1 µg/mL and an MIC [6] of 1 µg/mL. For the same molecule, the “fold change (FC)” value [7] was 4, the MIC [8] was 6.25 µg/mL and the MIC [9] was 1 µg/mL. The “fold change (FC)” value [10] was greater than 128, the MIC [11] was 1 µg/mL and the MIC [12] was less than 0.0156 µg/mL. For the same molecule, the MIC [13] was 6.25 µg/mL, the MIC [14] was 1 µg/mL and the MIC [15] was 1 µg/mL. For the same molecule, the MIC [16] was 1 µg/mL, the “fold change (FC)” value [17] was greater than 64 and the MIC [18] was 1 µg/mL. For the same molecule, the MIC [19] was 6.25 µg/mL, the MIC [20] was 1 µg/mL and the MIC [21] was 6.25 µg/mL. It also gave an MIC [22] of less than 0.195 µg/mL and an MIC [23] of less than 0.0156 µg/mL.

For `COc1ccc(N(CCC2CCCCN2C)C(C)C)cc1OC` (racemic), the “fold change (FC)” value [24] was 4.

For `CN1CCCCC1CCn1c2ccccc2c2ccccc21` (racemic), the MIC [25] was 1 µg/mL, the “fold change (FC)” value [26] was greater than 128 and the MIC [27] was 1 µg/mL. The MIC [28] was 1 µg/mL and the “fold change (FC)” value [29] was 4.

In the case of `CN1CCCCC1CCn1ccc2ccc(Br)cc21` (racemic), the “fold change (FC)” value [30] is reported as greater than 164 and the “fold change (FC)” value [31] is reported as greater than 128.
